According to ChEMBL document CHEMBL5252569, “Synthesis and biological evaluation of new β-D-N4-hydroxycytidine analogs against SARS-CoV-2, influenza viruses and DENV-2” (Bioorg Med Chem Lett, 2023):

Key:
SARS-CoV-2 [1] = assay: Antiviral activity against SARS-CoV-2 (hCoV-19/Korea/KCDC-06/2020) infected in African green monkey Vero cells preincubated with cells for 24 hrs followed by viral infection and measured after 24 hrs by DAPI-staining based fluorescence assay; format: functional, organism-based; conditions: Severe acute respiratory syndrome coronavirus 2, hCoV-19/Korea/KCDC-06/2020, Vero
Vero = assay: (§1) Cytotoxicity against African green monkey Vero cells assessed as reduction in cell viability incubated for 24 hrs by MTT assay; format: toxicity, cell-based; conditions: chlorocebus sabaeus, vero, 24 h
In short: (§2)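 Viability of non-infected or infected cells (Vero CCL-81 or MDCK CCL-34) measured by MTT; CC50 calculated by nonlinear regression.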

[2] = (§3) Cytotoxicity against hamster BHK-21 cells incubated for 4 days by MTS assay; format: toxicity, cell-based, Mesocricetus auratus; conditions: BHK-21 cells, time 4 day
MDCK = assay: (§4) Cytotoxicity against MDCK cells assessed as reduction in cell viability measured for 48 hrs by MTT assay; format: toxicity, cell-based, Canis lupus familiaris; conditions: dog, mdck, 48 h; in short: as §2
Influenza B virus [3] = assay: Antiviral activity against Influenza B virus B/Lee/40 infected in MDCK cells assessed as reduction in virus-induced cytopathic effect pre-infected with cells for 1 hrs followed by compound addition and measured after 3 days by fluorescein diacetate-based cell viability assay; format: functional, organism-based; conditions: B/Lee/40, MDCK
Influenza A virus [4] = assay: Antiviral activity against Influenza A virus A/Hong Kong/8/68 (H3N2) infected in MDCK cells assessed as reduction in virus-induced cytopathic effect pre-infected with cells for 1 hrs followed by compound addition and measured after 3 days by fluorescein diacetate-based cell viability assay; format: functional, organism-based
Influenza A virus [5] = assay: Antiviral activity against Influenza A virus A/Puerto Rico/8/34 (H1N1) infected in MDCK cells assessed as reduction in virus-induced cytopathic effect pre-infected with cells for 1 hrs followed by compound addition and measured after 3 days by fluorescein diacetate-based cell viability assay; format: functional, organism-based
dengue virus type 2 [6] = assay: Antiviral activity against Dengue virus 2 infected in hamster BHK-21 cells incubated for 48 hrs by renilla luciferase based assay; format: functional, organism-based; conditions: BHK-21, 48 h
In short: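 DENV-2 replicon-bearing BHK-21 cells (DENV2-BHK); replication read out with a Renilla luciferase assay system; EC50 calculated by nonlinear regression.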

SARS-CoV-2 [7] = assay: Potency index, ratio of MK-4482 EC50 to test compound EC50 for antiviral activity against antiviral activity against SARS-CoV-2 (hCoV-19/Korea/KCDC-06/2020) infected in African green monkey Vero cells preincubated with cells for 24 hrs followed by viral infection and measured after 24 hrs by DAPI-staining based fluorescence assay; format: functional, Severe acute respiratory syndrome coronavirus 2; conditions: time 48 hrs
Influenza A virus [8] = assay: Potency index, ratio of ribavirin EC50 to test compound EC50 for antiviral activity against Influenza A virus A/Hong Kong/8/68 (H3N2) infected in MDCK cells assessed as reduction in virus-induced cytopathic effect pre-infected with cells for 1 hrs followed by compound addition and measured after 3 days by fluorescein diacetate-based cell viability assay; format: functional; conditions: time 3 day
Influenza B virus [9] = assay: Potency index, ratio of MK-4482 EC50 to test compound EC50 for antiviral activity against Influenza B virus B/Lee/40 infected in MDCK cells assessed as reduction in virus-induced cytopathic effect pre-infected with cells for 1 hrs followed by compound addition and measured after 3 days by fluorescein diacetate-based cell viability assay; format: functional; conditions: time 3 day
Influenza A virus [10] = assay: Potency index, ratio of ribavirin EC50 to test compound EC50 for antiviral activity against Influenza A virus A/Puerto Rico/8/34 (H1N1) infected in MDCK cells assessed as reduction in virus-induced cytopathic effect pre-infected with cells for 1 hrs followed by compound addition and measured after 3 days by fluorescein diacetate-based cell viability assay; format: functional; conditions: time 3 day
BHK-21 = assay: as §3; format: toxicity, cell-based, Mesocricetus auratus; conditions: bhk-21, 96 h, time 4 day
dengue virus type 2 [11] = assay: Potency index, ratio of […] for antiviral activity against Dengue virus 2 infected in hamster BHK-21 cells incubated for 48 hrs by renilla luciferase based assay; format: functional
Influenza B virus [12] = assay: Potency index, ratio of ribavirin EC50 to test compound EC50 for antiviral activity against Influenza B virus B/Lee/40 infected in MDCK cells assessed as reduction in virus-induced cytopathic effect pre-infected with cells for 1 hrs followed by compound addition and measured after 3 days by fluorescein diacetate-based cell viability assay; format: functional; conditions: time 3 day
dengue virus type 2 [13] = assay: Potency index, ratio of MK-4482 EC50 to test compound EC50 for antiviral activity against Dengue virus 2 infected in hamster BHK-21 cells incubated for 48 hrs by renilla luciferase based assay; format: functional
SARS-CoV-2 [14] = assay: Potency index, ratio of remdesivir EC50 to test compound EC50 for antiviral activity against SARS-CoV-2 (hCoV-19/Korea/KCDC-06/2020) infected in African green monkey Vero cells preincubated with cells for 24 hrs followed by viral infection and measured after 24 hrs by DAPI-staining based fluorescence assay; format: functional, Severe acute respiratory syndrome coronavirus 2; conditions: time 48 hrs
SARS-CoV-2 [15] = assay: Potency index, ratio of beta-D-N4-hydroxycytidine EC50 to test compound EC50 for antiviral activity against antiviral activity against SARS-CoV-2 (hCoV-19/Korea/KCDC-06/2020) infected in African green monkey Vero cells preincubated with cells for 24 hrs followed by viral infection and measured after 24 hrs by DAPI-staining based fluorescence assay; format: functional, Severe acute respiratory syndrome coronavirus 2; conditions: time 48 hrs
Influenza B virus [16] = assay: Potency index, ratio of T-705 EC50 to test compound EC50 for antiviral activity against Influenza B virus B/Lee/40 infected in MDCK cells assessed as reduction in virus-induced cytopathic effect pre-infected with cells for 1 hrs followed by compound addition and measured after 3 days by fluorescein diacetate-based cell viability assay; format: functional; conditions: time 3 day
[17] = as §1; format: toxicity, cell-based; conditions: chlorocebus sabaeus, Vero cells; in short: as §2
[18] = as §4; format: toxicity, cell-based, Canis lupus familiaris; conditions: dog, MDCK cells; in short: as §2

| Compound | EC50 (SARS-CoV-2 [1]) [µM] | CC50 (Vero) [µM] | CC50 at 96 h [2] [µM] | CC50 (MDCK) [µM] | EC50 (Influenza B virus [3]) [µM] | EC50 (Influenza A virus [4]) [µM] | EC50 (Influenza A virus [5]) [µM] | EC50 (dengue virus type 2 [6]) [µM] | also measured |
| --- | --- | --- | --- | --- | --- | --- | --- | --- | --- |
| NNc1ccn([C@@H]2O[C@H](CO)[C@@H](O)[C@H]2O)c(=O)n1 | > 100 | > 100 | 100 | > 100 | > 100 | > 100 | > 100 | 100 | – |
| CCOC(=O)CNc1ccn([C@@H]2O[C@H](CO)[C@@H](O)[C@H]2O)c(=O)n1 | > 100 | > 100 | 100 | > 100 | > 100 | > 100 | > 100 | 100 | – |
| CC(C)(C)OC(=O)NNc1ccn([C@@H]2O[C@H](CO)[C@@H](O)[C@H]2O)c(=O)n1 | > 100 | > 100 | 100 | > 100 | > 100 | > 100 | > 100 | 100 | – |
| CCOC(=O)[C@H](CC(C)C)Nc1ccn([C@@H]2O[C@H](CO)[C@@H](O)[C@H]2O)c(=O)n1 | > 100 | > 100 | 100 | > 100 | > 100 | > 100 | > 100 | 100 | – |
| CCOC(=O)[C@H](Cc1ccccc1)Nc1ccn([C@@H]2O[C@H](CO)[C@@H](O)[C@H]2O)c(=O)n1 | > 100 | > 100 | 100 | > 100 | > 100 | > 100 | > 100 | 100 | – |
| CC(C)C(=O)ONc1ccn([C@@H]2O[C@H](CO)[C@@H](O)[C@H]2O)c(=O)n1 | 3.5 | – | – | – | 3.4 | 7.3 | 5.8 | 3.95 | Ratio EC50 (SARS-CoV-2 [7]): 3.4; Ratio EC50 (Influenza A virus [8]): 5; Ratio EC50 (Influenza B virus [9]): 7; Ratio EC50 (Influenza A virus [10]): 6; CC50 (BHK-21): 10.8 µM; Ratio EC50 (dengue virus type 2 [11]): 3; Ratio EC50 (Influenza B virus [12]): 10; Ratio EC50 (dengue virus type 2 [13]): 5.9; Ratio EC50 (SARS-CoV-2 [14]): 3; Ratio EC50 (SARS-CoV-2 [15]): >4.7; Ratio EC50 (Influenza B virus [16]): 2 |
| NC(=O)c1nc(F)cnc1O | – | – | – | – | 7.6 | 8.5 | 3.2 | – | – |
| O=c1nc(NCCO)ccn1[C@@H]1O[C@H](CO)[C@@H](O)[C@H]1O | > 100 | – | 100 | – | > 100 | > 100 | > 100 | 100 | CC50 at 24 h [17]: > 100 µM; CC50 at 48 h [18]: > 100 µM |
| NC12CC3CC(CC(C3)C1)C2 [AMANTADINE] | – | – | – | – | > 100 | 6.4 | > 100 | – | – |
| O=c1nc(NO)ccn1[C@@H]1O[C@H](CO)[C@@H](O)[C@H]1O [N-HYDROXYCYTIDINE] | > 16.5 | 16.5 | – | > 100 | < 1.2 | 2.3 | 1.7 | 2.84 | CC50 (BHK-21): 5.75 µM |
| CCC(CC)COC(=O)[C@H](C)N[P@](=O)(OC[C@H]1O[C@@](C#N)(c2ccc3c(N)ncnn23)[C@H](O)[C@@H]1O)Oc1ccccc1 | – | – | – | – | – | – | – | – | CC50 at 24 h [17]: > 100 µM |
| CCOC(=O)[C@H](C)Nc1ccn([C@@H]2O[C@H](CO)[C@@H](O)[C@H]2O)c(=O)n1 | > 100 | > 100 | 100 | > 100 | > 100 | > 100 | > 100 | 100 | – |
| CC(C)C(=O)OC[C@H]1O[C@@H](n2ccc(NO)nc2=O)[C@H](O)[C@@H]1O [MOLNUPIRAVIR] | 11.8 | – | – | – | 23.8 | 6 | 6.6 | 23.4 | CC50 (BHK-21): 42.2 µM |
| NC(=O)c1ncn([C@@H]2O[C@H](CO)[C@@H](O)[C@H]2O)n1 [RIBAVIRIN] | – | – | – | – | 33.3 | – | – | 1.16 | CC50 (BHK-21): 5.46 µM; CC50 at 48 h [18]: > 100 µM |
